From PubChem BioAssay AID489030 (Sanford-Burnham Center for Chemical Genomics, 2010) come the findings set out here.

“And” between values parts separate entries of the source, which are not always exact repeats. Equal entries are not always repeated. Screen size: about 330,000 compounds; about 2,400 (0.73%) were called active. The list comes from a sample in which actives are over-represented; it also holds similar structures and randomly drawn compounds. Values without a mark were called inactive. How the source made its calls: active means inhibition of at least 40% at 20 µM; inactive means the rest.

As a reminder, the inhibition is the relative decrease from the control value, in per cent.

The target of the test is Apoptotic protease-activating factor 1 (Homo sapiens) (UniProt O14727). Nature of the test: inhibitors of human Apaf-1 apoptosome, primary screen, biochemical, DEVD-Rh110 fluorescence, uHTS (AID 489030).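 Further: plate controls were DMSO wells for no effect and DEVD-CHO caspase inhibitor wells for full effect.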 The note with it: reconstituted apoptosome caspase-3 activity, at 20 µM, hits give high values. In outline: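 Material: cell-free apoptosome with Apaf-1, procaspase-3 and caspase-9; Buffer or medium: Hepes pH 7.5 with detergent and BSA; Reagent: cytochrome c trigger plus (Z-DEVD)2-Rh110 caspase-3 substrate; Times: compound with Apaf-1, dATP, procaspase-3 30 min, then 50 min reaction, room temperature; Technique: Rh110 fluorescence intensity.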
Chain of Apoptotic protease-activating factor 1 (Homo sapiens) (O14727 whole entry, looked up): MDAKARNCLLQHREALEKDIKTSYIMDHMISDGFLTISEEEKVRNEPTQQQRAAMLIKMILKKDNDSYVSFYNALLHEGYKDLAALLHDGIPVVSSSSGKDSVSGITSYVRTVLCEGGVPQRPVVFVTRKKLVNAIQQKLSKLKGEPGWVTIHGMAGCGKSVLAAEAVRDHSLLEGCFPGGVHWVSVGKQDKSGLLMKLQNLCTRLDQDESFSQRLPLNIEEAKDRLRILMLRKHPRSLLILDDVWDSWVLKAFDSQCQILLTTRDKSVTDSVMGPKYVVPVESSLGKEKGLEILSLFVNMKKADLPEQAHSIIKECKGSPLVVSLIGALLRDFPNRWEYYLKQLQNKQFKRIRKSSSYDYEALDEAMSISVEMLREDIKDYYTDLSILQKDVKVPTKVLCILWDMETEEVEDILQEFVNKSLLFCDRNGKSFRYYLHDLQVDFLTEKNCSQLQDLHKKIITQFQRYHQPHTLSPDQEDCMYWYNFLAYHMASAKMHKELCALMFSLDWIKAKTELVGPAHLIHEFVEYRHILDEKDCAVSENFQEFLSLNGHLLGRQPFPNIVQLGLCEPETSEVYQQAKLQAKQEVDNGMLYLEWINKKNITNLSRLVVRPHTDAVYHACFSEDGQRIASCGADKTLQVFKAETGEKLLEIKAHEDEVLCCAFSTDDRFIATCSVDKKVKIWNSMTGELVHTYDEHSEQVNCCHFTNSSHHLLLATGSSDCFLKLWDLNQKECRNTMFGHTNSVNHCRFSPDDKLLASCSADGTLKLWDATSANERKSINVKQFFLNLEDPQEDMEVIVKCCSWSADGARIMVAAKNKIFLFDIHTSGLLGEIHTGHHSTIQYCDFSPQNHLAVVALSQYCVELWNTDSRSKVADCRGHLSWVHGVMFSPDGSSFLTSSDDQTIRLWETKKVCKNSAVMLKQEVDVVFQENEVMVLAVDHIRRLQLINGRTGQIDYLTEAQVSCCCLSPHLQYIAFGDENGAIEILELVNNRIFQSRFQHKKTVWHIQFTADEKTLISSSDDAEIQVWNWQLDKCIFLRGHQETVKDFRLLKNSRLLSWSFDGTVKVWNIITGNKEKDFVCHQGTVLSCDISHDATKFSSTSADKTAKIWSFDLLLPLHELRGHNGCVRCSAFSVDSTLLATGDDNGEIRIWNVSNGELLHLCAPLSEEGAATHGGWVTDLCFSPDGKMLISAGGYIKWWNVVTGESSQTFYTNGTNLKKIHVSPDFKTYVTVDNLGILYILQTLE
Turning to `CCc1ccc(CN(C)C(=O)CCc2nnc(-c3ccc(-c4ccccc4)cc3)o2)nc1`, the inhibition was 12.9%. As for `COc1cc(C(=O)NC2CCN(Cc3ccccc3)CC2)cc(Cl)c1OC(C)C`, the figure is 4.18%. As for `Cc1ccc(Cl)c(OCC(=O)N(C)CC(=O)Nc2ccc(N3CCOCC3)cc2)c1`, the figure is 7.19%; as for `COc1cccc(-n2c(N)cc(=O)nc2SCC(=O)Nc2cc(C)on2)c1`, 0.469%. As for `C=CCn1c(P(C)(=O)O)nc2ccccc21`, the figure is 5.81% and -0.524%.

As for `C[C@@H](CN1CCC[C@H]1CN1C(N)=NC[C@@H]1Cc1ccccc1)N1C[C@@H](Cc2ccccc2)N(CCCC2CCCC2)C1=N`, the inhibition was 70.9% (active). Turning to `CC(C)c1nc(SCC(=O)Nc2cccc(C(=O)O)c2)c2c3c(sc2n1)CCCC3`, the inhibition was 7.92%. To `COc1ccc(C(CNC(=O)c2ccc(NS(=O)(=O)c3ccc(F)c(C)c3)cc2)N(C)C)cc1` (stereo not drawn) belongs 26%; to `CN(CC(=O)NC1CCCC1)S(=O)(=O)c1cnc[nH]1`, -3.15%; to `COC1=C(N2CCOCC2)C(=O)c2ccccc2C1=O`, 65.8% (active).

`Cc1oc2c(c1C(=O)N1CCOCC1)C(=O)c1ccccc1C2=O`: the inhibition is 65.9% (active). As for `CC(C)OC(=O)C(C#N)c1nc2ccccc2nc1N1CCN(Cc2ccccc2)CC1` (stereo not drawn), the inhibition was 10.2%. Regarding `Cc1cc2oc(=O)cc(CN3CCN(Cc4ccccc4)CC3)c2cc1C`, the inhibition was 17.9%.

As for `CN1CCN(CCCNC(=O)c2ccc(/C=C3\Oc4ccccc4N(Cc4ccc(Cl)cc4)C3=O)cc2)CC1`, the inhibition was 56.6% (active). As for `CC(C)N(Cc1ccccc1)C(=O)COC(=O)c1ccccc1SCC(=O)N1CCCC1`, the figure is 1.56%; as for `O=C(NCc1ccccc1Cl)C1CCN(c2ncnc3c2nc2n3CCCCC2)CC1`, -6.54%; as for `CCN(CC(=O)NCc1cccs1)C(=O)c1ccccc1F`, -6.38%. For `CCOC(=O)N1CCC(c2cc(=O)n(-c3ccccc3)[nH]2)CC1`, the inhibition is 86.7% (active). With `CCc1ccc(/C=N/NC(=O)c2nnn(-c3nonc3N)c2CN2CCc3ccccc32)cc1`, the inhibition is 8.04%. To `CCOc1ccc2[nH]c(=O)c(C(c3nnnn3CCOC)N3CCOCC3)cc2c1` (stereo not drawn) belongs -3.2%; to `CCCCN(CCCC)CCC(O)c1cc2c(Cl)cc(Cl)cc2c2cc(C(F)(F)F)ccc12` (stereo not drawn), 48.9% (active). As for `CCN(CC(=O)NCc1cccs1)C(=O)c1ccc(OC)c(S(=O)(=O)N2CCOCC2)c1`, the figure is 5.14%. To `CC(C)(C)NC(=O)CSC(=Nc1ccccc1F)NC#N` belongs -0.507%; to `COc1ccc(-n2nc3c(N4CCC(C(=O)NCc5ccccc5)CC4)nnc(C)c3c2C)cc1`, 7.29%. For the compound `CCCCN(C(=O)C1=NN(c2cc(C)ccc2C)C(=O)CC1)c1c(N)n(CCC)c(=O)[nH]c1=O`, the inhibition was -17%. As for `COc1ccc(NC(=O)CN(C)S(=O)(=O)c2ccccc2)cc1OC`, the inhibition is -3.33%. To `Cc1nn(C)cc1N1C(=O)c2cccc3c(N)ccc(c23)C1=O` belongs 12.4%; to `COc1cc(CC(=O)N/N=C/c2ccccc2)c([N+](=O)[O-])cc1OC`, 8.78%; to `CN(CC(=O)Nc1ccccc1Cl)C(=O)c1ccccc1SCC(=O)N1CCCC1`, -3.37%. As for `CCCN1CCn2c3c(c4cc(Br)ccc42)CCCC31` (stereo not drawn), the figure is 12.8%; as for `O=C(Nc1ccccc1C(=O)O)c1cc(S(=O)(=O)N2CCCCC2)cs1`, -2.29%. For the compound `CCOC(=O)CN1CCC(c2ccccc2)CC1`, the inhibition is -14.9%.

As to `CC1CCc2[nH]c3ccc(C(=O)N(C)CC(=O)Nc4cccc(F)c4)cc3c2C1` (stereo not drawn), the inhibition is 20.4%.

`COc1ccc(N2CCN(C(=O)c3cn(C)c4ccc(S(=O)(=O)N5CCOCC5)cc4c3=O)CC2)cc1`: the inhibition is -4.77%. As to `CC1(C)CC(=O)C=C(c2ccc3ncccc3c2)C1`, the inhibition is -1.2%. To `Cc1cccc(C)c1Nc1nnc(SCC(=O)NCCCN2CCCC2=O)s1` belongs -3.15%. For the compound `Cc1ccc(N=C2NC(=O)/C(=C/C=C/c3ccco3)S2)cc1C`, the inhibition was 61.8% (active).

`CCOC(=O)N1CCC(NC(=O)Cc2cn(C)c3ccccc23)CC1`: the inhibition is 3.3%. As to `Cc1ccc(S(=O)(=O)N2CCN(C(=O)N3CCOCC3)CC2)c(C)c1`, the inhibition was -7.82%. For the compound `COc1ccccc1C(=O)NCCC(=O)N(C)Cc1cccnc1`, the inhibition is -4.28%. As for `CCN(C(=O)C1CCCN(c2nc(-c3ccc(OC)cc3)no2)C1)c1ccc(OC)cc1` (stereo not drawn), the figure is 12.2%.

Turning to `CCOC(=O)C1CCN(C(=O)c2ccccc2N(C)S(=O)(=O)c2ccccc2)CC1`, the inhibition is 2.95%.

As to `C(=N/Nc1cc(N2CCOCC2)nc(N2CCOCC2)n1)/c1ccccc1`, the inhibition was 76.5% (active). To `CN1CCC(CN)(N2CCN(c3ccccc3)CC2)CC1` belongs 6.96%; to `OCCn1c(-c2ccccc2)csc1=Nc1ccccc1`, 16.7%. Regarding `O=Cc1c(Cl)cccc1Cl`, the inhibition was -4.79%.

Consider `C=CCC[C@H](Cc1ccc(F)cc1)C(=O)OC[C@@H](Cc1c[nH]c2ccccc12)NC(=O)[C@H](CC=C)CC(=O)N[C@H](CO)Cc1ccccc1`, for which the inhibition is 1.18%. Consider `CCOc1ccccc1NC(=O)Cn1nnc(C(=O)NCc2cccs2)c1N`, for which the inhibition is -4.26%.
